These results are taken from ChEMBL document CHEMBL1151782, “Evaluation of new migrastatin and dorrigocin congeners unveils cell migration inhibitors with dramatically improved potency” (Bioorg Med Chem Lett, 2008).

Bounds are passed on as bounds.

The test system of series [1] is MDA-MB-231. The series is described as follows: Cytotoxicity against human MDA-MB-231 cells. The series is classed as functional, cell-based.
Series [2] has as its system MDA-MB-231. The series is described as follows: Inhibition of human MDA-MB-231 cell migration after 4 days by scratch wound healing assay. Format: functional, cell-based. The following applies: MDA-MB-231, 96 h. Summed up: (§1)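 Wounds were scratched through confluent cell monolayers with a floating pin tool, then compounds were added at concentrations chosen to avoid cytotoxicity. Plates were incubated 4 days at 37°C, then fixed and stained. Fluorescence in the wound area quantified wound closure, and IC50 for inhibition of wound healing was reported.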

The test system of series [3] is 4T1. The experiment in a line: Inhibition of cell migration of mouse 4T1 cells after 4 days by scratch wound healing assay. The series is classed as functional, cell-based. The following applies: 4T1, 96 h. Summed up:
as §1

For series [4], the system named is 4T1. The series is described as follows: Cytotoxicity against […] cells. Format: functional, cell-based.
The nature of series [5]: Metabolic stability in mouse plasma assessed as half life. Format: ADME, cell-free.

On to `CO[C@H]1/C=C/CC/C=C/C(=O)O[C@H]([C@H](C)C(=O)/C=C/CC2CC(=O)NC(=O)C2)/C(C)=C\[C@@H](C)[C@@H]1O`, for which the IC50 in series [1], in series [2], in series [3] and in series [4] was over 100 µM throughout.

Take `C/C1=C/[C@@H](C)[C@H](O)[C@@H](O)/C=C/CC/C=C/C(=O)O[C@@H]1[C@H](C)C(=O)CCCC1CC(=O)NC(=O)C1`: the IC50 in series [1] is over 100 µM; in series [2], over 100 µM; in series [3] it was over 100 µM; in series [4] it was 44 µM.

As to `CO[C@@H](/C=C/CC/C=C/C(=O)O)[C@@H](O)[C@H](C)C(O)/C(C)=C/[C@H](C)C(=O)CCCC1CC(=O)NC(=O)C1` (stereo partly drawn), the IC50 in series [1], in series [2], in series [3] and in series [4] was over 100 µM each time.

Consider `C/C(=C\[C@@H](C)[C@H](O)[C@@H](O)/C=C/CC/C=C/C(=O)O)[C@@H](O)[C@H](C)C(=O)CCCC1CC(=O)NC(=O)C1`, for which the IC50 in series [1], in series [2], in series [3] and in series [4] was over 100 µM throughout.

Regarding `C/C1=C/[C@@H](C)CC/C=C/CC/C=C/C(=O)O[C@@H]1[C@H](C)C(=O)C[C@H](O)CC1CC(=O)NC(=O)C1`, the IC50 in series [1] was 1 µM; in series [2], 0.07 µM; in series [3] it was over 0.33 µM; in series [4], 0.98 µM.

With `CO[C@@H](/C=C/CC/C=C/C(=O)O)[C@@H](O)[C@H](C)/C=C(\C)[C@H](O)[C@H](C)C(=O)C[C@H](O)CC1CC(=O)NC(=O)C1`, the IC50 in series [1] was over 100 µM; in series [2], over 100 µM; in series [3] it was over 100 µM; in series [4] it was 20 µM.

As to `C/C1=C/[C@@H](C)[C@H](O)C/C=C/CC/C=C/C(=O)O[C@@H]1[C@H](C)C(=O)/C=C/CC1CC(=O)NC(=O)C1`, the IC50 in series [1] is over 100 µM; in series [2], over 100 µM; in series [3] it was over 100 µM; in series [4], 8.5 µM.

Turning to `C/C(=C\[C@@H](C)[C@H](O)[C@@H](O)/C=C/CC/C=C/C(=O)O)[C@H](O)[C@H](C)C(=O)CCCC1CC(=O)NC(=O)C1`, the IC50 in series [1], in series [2], in series [3] and in series [4] was over 100 µM throughout.

Regarding `CO[C@@H](/C=C/CC/C=C/C(=O)O)[C@@H](O)[C@H](C)[C@@H](O)/C(C)=C/[C@H](C)C(=O)C[C@H](O)CC1CC(=O)NC(=O)C1`, the IC50 in series [1], in series [2], in series [3] and in series [4] was over 100 µM throughout.

For `CO[C@H]1/C=C/CC/C=C/C(=O)O[C@H]([C@H](C)C(=O)C[C@H](O)CC2CC(=O)NC(=O)C2)/C(C)=C\[C@@H](C)[C@@H]1O`, the IC50 in series [1] stood at 5.2 µM; in series [2] it was 1.8 µM; in series [3], 1.8 µM; in series [4], 5.3 µM.

As for `C/C1=C/[C@@H](C)[C@H](O)C/C=C/CC/C=C/C(=O)O[C@@H]1[C@H](C)C(=O)C[C@H](O)CC1CC(=O)NC(=O)C1`, the 50% inhibitory concentration (IC50) in series [1], in series [2], in series [3] and in series [4] was over 100 µM in each case.

On to `C/C(=C\[C@@H](C)[C@H](O)C/C=C/CC/C=C/C(=O)O)[C@@H](O)[C@H](C)C(=O)CCCC1CC(=O)NC(=O)C1`, for which the IC50 in series [1], in series [2], in series [3] and in series [4] was over 100 µM in each case.

Turning to `C/C(=C\[C@@H](C)CC/C=C/CC/C=C/C(=O)O)[C@H](O)[C@H](C)C(=O)C[C@H](O)CC1CC(=O)NC(=O)C1`, the IC50 in series [1], in series [2], in series [3] and in series [4] was over 100 µM throughout.

Regarding `C/C(=C\[C@@H](C)CC/C=C/CC/C=C/C(=O)O)[C@@H](O)[C@H](C)C(=O)C[C@H](O)CC1CC(=O)NC(=O)C1`, the IC50 in series [1] is over 100 µM; in series [2] it was over 100 µM; in series [3], over 100 µM; in series [4], 81 µM.

Consider `C/C(=C\[C@@H](C)[C@H](O)C/C=C/CC/C=C/C(=O)O)[C@H](O)[C@H](C)C(=O)CCCC1CC(=O)NC(=O)C1`, for which the IC50 in series [1], in series [2], in series [3] and in series [4] was over 100 µM throughout.

Consider `CO[C@@H](/C=C/CC/C=C/C(=O)O)[C@@H](O)[C@H](C)/C=C(\C)[C@H](O)[C@H](C)C(=O)CCCC1CC(=O)NC(=O)C1` [DORRIGOCIN A], for which the IC50 in series [1], in series [2], in series [3] and in series [4] was over 100 µM each time.

As to `CO[C@@H](/C=C/CC/C=C/C(=O)O)[C@@H](O)[C@H](C)/C=C(\C)[C@@H](O)[C@H](C)C(=O)CCCC1CC(=O)NC(=O)C1`, the IC50 in series [1], in series [2], in series [3] and in series [4] was over 100 µM each time.

As for `C/C(=C\[C@H](C)C(=O)CCCC1CC(=O)NC(=O)C1)[C@H](O)[C@@H](C)[C@H](O)C/C=C/CC/C=C/C(=O)O`, the IC50 in series [1], in series [2], in series [3] and in series [4] was over 100 µM throughout.

As to `C/C1=C/[C@@H](C)C[C@@H](O)/C=C/CC/C=C/C(=O)O[C@@H]1[C@H](C)C(=O)C[C@H](O)CC1CC(=O)NC(=O)C1`, the IC50 in series [1] was 13 µM; in series [2], over 100 µM; in series [3] it was over 100 µM; in series [4], 10 µM.

As to `C/C1=C/[C@@H](C)[C@H](O)C/C=C/CC/C=C/C(=O)O[C@@H]1[C@H](C)C(=O)CCCC1CC(=O)NC(=O)C1`, the IC50 in series [1], in series [2], in series [3] and in series [4] was over 100 µM in each case.

With `CO[C@H]1/C=C/CC/C=C/C(=O)O[C@H]([C@H](C)C(=O)CCCC2CC(=O)NC(=O)C2)/C(C)=C\[C@@H](C)[C@@H]1O` [MIGRASTATIN], the half-inhibitory concentration (IC50) in series [1] amounted to 4.6 µM; in series [2], 17 µM; in series [3], 14 µM; in series [4], 5.8 µM. Further, in series [5], the half-life turned out to be 5 min.

As to `C/C(=C\[C@H](C)C(=O)CCCC1CC(=O)NC(=O)C1)[C@H](O)[C@@H](C)[C@H](O)[C@@H](O)/C=C/CC/C=C/C(=O)O`, the IC50 in series [1], in series [2], in series [3] and in series [4] was over 100 µM each time.

As for `C/C1=C/[C@@H](C)[C@H](O)[C@@H](O)/C=C/CC/C=C/C(=O)O[C@@H]1[C@H](C)C(=O)/C=C/CC1CC(=O)NC(=O)C1`, the IC50 in series [1] is 29 µM; in series [2], over 100 µM; in series [3], over 100 µM; in series [4] it was 32 µM.
